Key:
Presenilin-1 [1] = molecular target: T1, Presenilin-1 (Homo sapiens, UniProt P49768); experiment: Inhibition of PS1 gamma-secretase assessed as reduction of amyloid beta-40 production by membrane based assay
Procedure, shortened: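 Aβ40 production was measured in a membrane-based assay. IC50 was the average of at least two measurements, with standard deviation 20%.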

Mus musculus [2] = experiment: Antialzheimer activity in transgenic CRND8 mouse assessed as decrease of amyloid beta-40 level in plasma at 30 mg/kg, po after 3 hrs; format: functional; parameters: scale not given: the % may be the effect or the level left
Procedure, shortened: (§1)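 CRND8 mice were dosed orally at 30 mg/kg. Aβ40 in plasma and cortex was measured 3 h post-dose and reported as % change, negative for lowering and positive for increase.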

Presenilin-2 = Presenilin-2 (Homo sapiens, UniProt P49810); experiment: Inhibition of PS2 gamma-secretase expressed in HEK cells harboring Awe-Lon gene assessed as reduction of amyloid beta-42 production; format: cell-based, HEK293
Presenilin-2, sequence (P49810 1-297 limits assumed): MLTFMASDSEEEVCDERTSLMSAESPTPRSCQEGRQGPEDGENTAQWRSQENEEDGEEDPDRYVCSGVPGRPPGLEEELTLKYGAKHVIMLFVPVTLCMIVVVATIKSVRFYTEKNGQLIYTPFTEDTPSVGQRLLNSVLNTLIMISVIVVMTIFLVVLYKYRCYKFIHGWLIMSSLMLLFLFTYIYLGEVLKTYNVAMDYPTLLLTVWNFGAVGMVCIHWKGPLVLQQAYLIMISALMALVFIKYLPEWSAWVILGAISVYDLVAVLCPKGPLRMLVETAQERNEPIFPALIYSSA
Presenilin-2, sequence (P49810 298-448 limits assumed): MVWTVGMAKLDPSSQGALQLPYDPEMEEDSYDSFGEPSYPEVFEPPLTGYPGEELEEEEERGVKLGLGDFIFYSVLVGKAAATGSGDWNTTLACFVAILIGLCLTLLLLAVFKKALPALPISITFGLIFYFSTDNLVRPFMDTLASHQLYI

Presenilin-1 [3] = molecular target: T1, Presenilin-1; experiment: Inhibition of PS1 gamma-secretase expressed in HEK cells harboring Awe-Lon gene assessed as reduction of amyloid beta-40 production; format: cell-based, HEK293
Procedure, shortened: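 Cell-based Aβ40 production assay in HEK293 cells carrying APP Awe-Lon. IC50 was the average of at least two determinations, with standard deviation 20%.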

Mus musculus [4] = experiment: Antialzheimer activity in transgenic CRND8 mouse assessed as decrease of amyloid beta-40 level in cortex at 30 mg/kg, po after 3 hrs; format: functional; parameters: scale not given: the % may be the effect or the level left; procedure, shortened: as §1
Mus musculus [5] = experiment: Antialzheimer activity in B6C3F1 mouse assessed as reduction of amyloid beta-40 level in cortex at 10 mg/kg, po after 3 hrs; format: functional; parameters: scale not given: the % may be the effect or the level left
Procedure, shortened: (§2)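 B6C3F1 mice were dosed orally at 10 or 30 mg/kg. Aβ40 in plasma and cortex was measured 3 h after dosing and expressed as % change, with lowering shown as negative.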

Mus musculus [6] = experiment: Antialzheimer activity in B6C3F1 mouse assessed as reduction of amyloid beta-40 level in plasma at 10 mg/kg, po after 3 hrs; format: functional; parameters: scale not given: the % may be the effect or the level left; procedure, shortened: as §2
Mus musculus [7] = experiment: Antialzheimer activity in B6C3F1 mouse assessed as reduction of amyloid beta-40 level in plasma at 30 mg/kg, po after 3 hrs; format: functional; parameters: scale not given: the % may be the effect or the level left; procedure, shortened: as §2
Mus musculus [8] = experiment: Antialzheimer activity in B6C3F1 mouse assessed as reduction of amyloid beta-40 level in cortex at 30 mg/kg, po after 3 hrs; format: functional; parameters: scale not given: the % may be the effect or the level left; procedure, shortened: as §2
[9] = Selectivity ratio of IC50 for PS2 gamma-secretase to IC50 for PS1 gamma-secretase
Procedure, shortened: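 Inhibitors were tested against reconstituted γ-secretase complexes containing PS1 or PS2. The result is expressed as the PS2/PS1 ratio of IC50 values.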

Mus musculus [10] = experiment: Antialzheimer activity in transgenic CRND8 mouse assessed as increase of amyloid beta-40 level in plasma at 30 mg/kg, po after 3 hrs; format: functional; procedure, shortened: as §1

O=S(=O)(c1ccc(Cl)cc1)[C@]12CCO[C@H](CCO)[C@H]1COc1c(F)ccc(F)c12
IC50 (Presenilin-1 [1]): 320 nM

CC(C)S(=O)(=O)CC[C@@H]1OCC[C@@]2(S(=O)(=O)c3ccc(Cl)cc3)c3c(F)ccc(F)c3OC[C@@H]12 (racemic)
IC50 (Presenilin-1 [1]): 24 nM | Activity (Mus musculus [2]): 20% | IC50 (Presenilin-2): 10 nM | IC50 (Presenilin-1 [3]): 26 nM | Activity (Mus musculus [4]): 57%

CC(C)S(=O)(=O)CC[C@@H]1OCC[C@@]2(S(=O)(=O)c3ccc(Cl)cc3)c3c(F)ccc(F)c3OC[C@@H]12
IC50 (Presenilin-1 [1]): 6 nM | Activity (Mus musculus [5]): 58% | Activity (Mus musculus [6]): 2% | IC50 (Presenilin-2): 3 nM | IC50 (Presenilin-1 [3]): 8 nM

CCS(=O)(=O)CC[C@@H]1OCC[C@@]2(S(=O)(=O)c3ccc(Cl)cc3)c3c(F)ccc(F)c3OC[C@@H]12
IC50 (Presenilin-1 [1]): 3 nM | Activity (Mus musculus [7]): 60% | Activity (Mus musculus [8]): 79% | Ratio IC50 [9]: 26 | IC50 (Presenilin-2): 2 nM | IC50 (Presenilin-1 [3]): 5 nM

N#CCC[C@@H]1OCC[C@@]2(S(=O)(=O)c3ccc(Cl)cc3)c3c(F)ccc(F)c3OC[C@@H]12 (racemic)
IC50 (Presenilin-1 [1]): 22 nM | Activity (Mus musculus [10]): 18% | Ratio IC50 [9]: 6 | IC50 (Presenilin-2): 16 nM | IC50 (Presenilin-1 [3]): 37 nM

Reference: ChEMBL document CHEMBL2157980, “Discovery of SCH 900229, a Potent Presenilin 1 Selective γ-Secretase Inhibitor for the Treatment of Alzheimer's Disease” (ACS Med Chem Lett, 2012)
